Reference: publication PMC4710169 (Biomedical chromatography : BMC, 2014)

Tests used:
Freeze–thaw stability = type: in vitro ADME
Method in brief: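 Samples at 324 and 3240 ng/mL, run in triplicate. Each cycle was 24 h at −20°C, then unassisted thawing at room temperature, then refreezing; three cycles in total. Samples then extracted with methanol (0.04% formic acid) on ice and analysed by reversed-phase HPLC-DAD at 295 nm. Final concentration expressed as percent of initial.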

[1] = Short- and long-term stability in mouse plasma; type: in vitro ADME; settings: for compound remaining intact in mouse plasma: 4°C
Method in brief: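 Mouse plasma spiked at 324 and 3240 ng/mL, analysed in duplicate. Short-term storage at 37°C (2, 4, 6, 8, 12, 24 h) or 4°C (4, 8, 12, 24 h); long-term storage at −80°C for 2–8 weeks. Samples then methanol-extracted and analysed by HPLC-DAD. Results given as percent of freshly prepared samples.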

[2] = Bench-top stability in mouse plasma and tissue homogenates at 25°C; type: in vitro ADME; settings: plasma and most tissue homogenates except for liver
[3] = Homogenization stability in mouse tissues; type: in vitro ADME; settings: homogenized
Method in brief: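 Compound at 324 and 3240 ng/mL injected into equal weights of blank mouse tissue, kept inside the organ. Tissue homogenized in two volumes (v/w) PBS on ice, extracted at once by methanol precipitation and analysed immediately. Analysis by C18 HPLC-DAD at 295 nm. Recovery given as percent of initial concentration.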

[4] = Stock solution stability at room temperature; type: physicochemical; settings: room temperature (25°C), 24 h; 324 and 3240 ng/mL
Method in brief: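 Stock solutions of analyte and internal standard, at 324 and 3240 ng/mL, tested fresh and after storage at 25°C. Tested at 6, 12 and 24 h after preparation, using the same extraction and C18 HPLC-DAD (295 nm) procedure.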

[5] = Nonspecific binding to container surface; type: physicochemical, mouse
Method in brief: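 Sequential transfer test. Plasma or tissue homogenate spiked at 324 or 3240 ng/mL was poured, without a pipette, through four identical clean tubes in turn. Solution stood 5–20 min at room temperature in each donor tube for adsorption. 100 μL taken from each tube and measured by the same extraction and HPLC-DAD method.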

mouse plasma proteins = assay: Plasma protein binding by micro-ultrafiltration; type: in vitro ADME; settings: 37°C, 1 h
Method in brief: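 Mouse plasma spiked at 324 and 3240 ng/mL and held at 37°C for 1 h; PBS used as control matrix. Micro-ultrafiltration by centrifugation at 2000g until dry. Filtrate (free, F) and unfiltered solution (total, T) each assayed in triplicate by HPLC, and filter-bound amount (X) also measured. Percent bound = [(T−F−X)/T]×100.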

[6] = test system: hepatic microsomal S9 fractions from CD2F1 mice; assay: S9 metabolism in vitro; type: in vitro ADME; settings: mouse S9, 60 min incubation, 37°C
Method in brief: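 Hepatic S9 fraction from CD2F1 mice, containing phase I and II enzymes and cofactors, incubated with compound. Compound added as a 3240 ng/mL DMSO solution (not final concentration) into cold 100 mM Tris, pH 7.4. Duplicate portions taken at 0, 15, 30, 45 and 60 min and analysed for intact compound by HPLC, against a no-S9 control.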

[7] = type: in vivo, female nu/nu mice
Method in brief: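 Nude mice carrying subcutaneous MIAPaCa-2 xenografts (1 × 10^7 cells, left inguinal) were dosed once with 40 mg/kg i.p. when tumours reached 100 mg, n=3 per group. Vehicle was PEG400–EtOH–saline (57.1:14.3:28.6). Retro-orbital plasma and necropsy tissues taken at 0–24 h. Urine and feces collected over 24 h in metabolic cages. Tissues homogenized in PBS, methanol-extracted and measured by HPLC-DAD.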

pancreatic cancer cells = settings: ref: our previous studies; cited from earlier work
tumor growth = settings: 40 mg/kg intraperitoneal; ref: our previous studies; cited from earlier work
[8] = female, nu/nu, mouse, plasma, intraperitoneal, 40 mg/kg

Compound: COc1ccc2[nH]c3c(-c4cccc5ccccc45)nccc3c2c1 [SP-141, 6-methoxy-1-(naphthalen-1-yl)-9H-pyrido[3,4-b]indole]
- percentage of remaining concentration after three freeze–thaw cycles (Freeze–thaw stability; 324 ng/mL): 98.24 ± 0.69%
- percentage of remaining concentration after three freeze–thaw cycles (Freeze–thaw stability; 3240 ng/mL): 97.44 ± 1.53%
- compound remaining intact in mouse plasma ([1]; 24 h, 324 ng/mL): 95.9%
- compound remaining intact in mouse plasma ([1]; 24 h, 3240 ng/mL): 94.3%
- compound remaining in mouse plasma ([1]; 37°C, 24 h, both 324 and 3240 ng/mL): more than 77%
- compound remaining in mouse plasma ([1]; −80°C, 8 weeks, 324 ng/mL): 95.7%
- compound remaining in mouse plasma ([1]; −80°C, 8 weeks, 3240 ng/mL): 98.7%
- bench-top stability [2]: relatively stable
- recovery at 324 ng/mL ([3]; blank brain tissue): 91.3 ± 0.98%
- recovery at 3240 ng/mL ([3]; blank brain tissue): 101 ± 1.45%
- recovery at 324 ng/mL ([3]; blank heart tissue): 81.8 ± 4.47%
- recovery at 3240 ng/mL ([3]; blank heart tissue): 86.6 ± 1.39%
- recovery at 324 ng/mL ([3]; blank kidney tissue): 82.5 ± 2.6%
- recovery at 3240 ng/mL ([3]; blank kidney tissue): 87.8 ± 1.36%
- recovery at 324 ng/mL ([3]; blank liver tissue): 86.7 ± 1.36%
- recovery at 3240 ng/mL ([3]; blank liver tissue): 89.22 ± 0.77%
- recovery at 324 ng/mL ([3]; blank lung tissue): 89 ± 1.57%
- recovery at 3240 ng/mL ([3]; blank lung tissue): 93.3 ± 1.02%
- recovery at 324 ng/mL ([3]; blank muscle tissue): 97.18 ± 0.9%
- recovery at 3240 ng/mL ([3]; blank muscle tissue): 97.5 ± 1.47%
- recovery at 324 ng/mL ([3]; blank spleen tissue): 93 ± 5.2%
- recovery at 3240 ng/mL ([3]; blank spleen tissue): 99.7 ± 1.15%
- recovery at 324 ng/mL ([3]; blank tumor tissue): 99.61 ± 0.79%
- recovery at 3240 ng/mL ([3]; blank tumor tissue): 99.12 ± 0.19%
- stock solution stability [4]: unchanged
- Recovery (%) ± SD (%), nonspecific binding ([5]; Brain, 324 ng/mL): 96.29 ± 2.54%
- Recovery (%) ± SD (%), nonspecific binding ([5]; Brain, 3240 ng/mL): 100.58 ± 0.81%
- Recovery (%) ± SD (%), nonspecific binding ([5]; Heart, 324 ng/mL): 100.41 ± 0.27%
- Recovery (%) ± SD (%), nonspecific binding ([5]; Heart, 3240 ng/mL): 98.82 ± 0.38%
- Recovery (%) ± SD (%), nonspecific binding ([5]; Kidney, 324 ng/mL): 99.88 ± 3.11%
- Recovery (%) ± SD (%), nonspecific binding ([5]; Kidney, 3240 ng/mL): 97.13 ± 1.04%
- Recovery (%) ± SD (%), nonspecific binding ([5]; Liver, 324 ng/mL): 104.91 ± 6.65%
- Recovery (%) ± SD (%), nonspecific binding ([5]; Liver, 3240 ng/mL): 99.69 ± 1.38%
- Recovery (%) ± SD (%), nonspecific binding ([5]; Lungs, 324 ng/mL): 96.64 ± 2.24%
- Recovery (%) ± SD (%), nonspecific binding ([5]; Lungs, 3240 ng/mL): 99.99 ± 0.21%
- Recovery (%) ± SD (%), nonspecific binding ([5]; Muscle, 324 ng/mL): 101.12 ± 2.33%
- Recovery (%) ± SD (%), nonspecific binding ([5]; Muscle, 3240 ng/mL): 99.19 ± 1.01%
- Recovery (%) ± SD (%), nonspecific binding ([5]; Plasma, 324 ng/mL): 98.95 ± 1.49%
- Recovery (%) ± SD (%), nonspecific binding ([5]; Plasma, 3240 ng/mL): 100.49 ± 0.04%
- Recovery (%) ± SD (%), nonspecific binding ([5]; Spleen, 324 ng/mL): 99.54 ± 2.10%
- Recovery (%) ± SD (%), nonspecific binding ([5]; Spleen, 3240 ng/mL): 99.99 ± 0.22%
- Recovery (%) ± SD (%), nonspecific binding ([5]; Tumor, 324 ng/mL): 96.84 ± 2.30%
- Recovery (%) ± SD (%), nonspecific binding ([5]; Tumor, 3240 ng/mL): 99.20 ± 0.57%
- bound to proteins in mouse plasma (mouse plasma proteins; 324 ng/mL): 57.23%
- bound to proteins in mouse plasma (mouse plasma proteins; 3240 ng/mL): 62.61%
- compound metabolized by phase II components [6]: 18.8%
- order of highest overall concentrations in tissues ([7]; 40 mg/kg i.p. single dose): spleen > lungs > liver > kidney > brain > tumor > muscle > heart
- concentration in plasma ([7]; 40 mg/kg i.p. single dose, 6 h): undetectable
- detection in tumor tissue ([7]; 40 mg/kg i.p., 24 h after administration, low concentrations): could be detected
- excretion of parent compound in urine and feces ([7]; 40 mg/kg i.p., 24 h collection, data not shown): minimally excreted
- half-life in plasma ([7]; 40 mg/kg i.p., tumor-bearing nude mice): short half-life
- concentration at 10 min [7, 8]: ~3000 ng/mL
- concentration at 4 h [7, 8]: 200 ng/mL
- effective level against pancreatic cancer cells in vitro (pancreatic cancer cells): submicromolar
- effect on tumor growth in vivo (tumor growth): suppresses the tumor growth
- host toxicity in vivo (tumor growth): no significant host toxicity

Compound: COc1ccc2c(c1)[nH]c1c(-c3ccc4ccccc4c3)nccc12 [SP-157, 7-methoxy-1-(naphthalen-2-yl)-9H-pyrido[3,4-b]indole, reference compound]
- stock solution stability [4]: unchanged
